This is a sample that favours compounds with a hit; in the whole collection about 3% have one here.
MC4R ag barr: MC4R agonists recruiting beta-arrestin, primary screen, cell-based, luminescence, agonist arm of biased-ligand search; U2OS MC4R beta-arrestin complementation; percent of melanotan II response, DMSO zero; activation, % at 8.9 µM; Melanocortin receptor 4 (Homo sapiens), P32245; 360,000 compounds, 0.98% hits;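 active means activation above a per-plate cutoff, the mean activation of sample wells on that plate plus 3 SD, cut at about 8% in these data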
PfG6PD inh: PfG6PD enzyme inhibitors, primary screen, biochemical, fluorescence intensity, uHTS; glucose-6-phosphate dehydrogenase-6-phosphogluconolactonase (Plasmodium falciparum 3D7); PfGluPho enzyme, NADPH resazurin-diaphorase fluorescence; inhibition, % at 20 µM; 350,000 compounds, 0.78% hits;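 active means inhibition reaching at least a set limit at 20 µM in the primary screen, cut at about 59% in these data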
MC4R antagonist: MC4R antagonists of cAMP signaling, primary screen, cell-based, TR-FRET, antagonist arm of biased-ligand search; MC4R-expressing cells, MTII-stimulated cAMP, LANCE TR-FRET; inhibition, % at 6.5 µM; 360,000 compounds, 0.48% hits; AID 540295, 2011;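 active means inhibition above its plate's cutoff, the mean of tested wells on that plate plus 3 SD, cut at about 29% in these data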
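system = U2OS cells with stable human MC4R expression | also added = Melanotan II challenge after compound preincubation | dosing = one concentration, 6.5 µM nominal | incubation = compound 30 min, challenge 1 h, detection 1 h | measured by = TR-FRET with Eu-cAMP and labeled anti-cAMP, 671 nm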
Beta2AR agonist: beta2AR agonists driving receptor internalization, primary screen, cell-based, FAP fluorogen, flow cytometry | AID 504454, 2011 | Beta-2 adrenergic receptor (Homo sapiens), P07550 | Am2.2-beta2AR cells | 340,000 compounds, 0.43% hits | response, % (no concentration beside the values);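 active means response above a set limit, near 3 SD of response in nonfluorescent compounds, cut at about 42% in these data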
ABHD5-PLIN5 inh: ABHD5-PLIN5 interaction inhibitors, primary screen, cell lysate, split luciferase complementation, luminescence. Split G. princeps luciferase complementation, 4 h. Perilipin-5 (Homo sapiens) + 1-acylglycerol-3-phosphate O-acyltransferase ABHD5 (Homo …. 360,000 compounds, 0.78% hits. inhibition, % at 4 µM;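 active means inhibition above the mean inhibition across every tested compound plus 3 SD, cut at about 22% in these data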
B2AR ag CP1: beta2AR agonists via receptor internalization, confirmation, cell-based, FAP fluorogen, flow cytometry, single point, cherry pick 1; shares compounds with Beta2AR agonist; Am2.2-beta2AR cells, FAP surface receptor; active compounds read low; percent response (surface receptor), % at 10 µM; 1,100 compounds, 25% hits;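 active means surface receptor percent response at or below 58%, roughly 3 SD from nonfluorescent compounds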
B2AR FAP counter: fluorescence artifact in beta-2AR agonist FAP counterscreen; shares compounds with Beta2AR agonist; Am2.2 cells, FAP fluorogen flow cytometry; active compounds read low; calls only at 10 µM; 1,100 tested, under 10 active; AID 588765;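 active means percent response below a set limit in fluorescence channel 1 and below 50% in channel 8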
MC4R barr conf: MC4R beta-arrestin agonists, retest, confirmation, cell-based, luminescence, U2OS; shares compounds with MC4R ag barr; U2OS MC4R beta-arrestin recruitment; scaled DMSO 0%, Melanotan II 100%; activation, % at 8.9 µM; 2,400 compounds, 31% hits;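 active means mean activation across replicates above the hit cutoff set in the earlier primary screen, cut at about 8% in these data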
MOR-DOR barr ag: agonists of MOR-DOR heterodimerization, counter-screen for MC4R biased agonist project, cell-based, luminescence | activation, % at 9.2 µM | U2OS PathHunter beta-arrestin, beta-gal luminescence; percent of deltorphin B response, DMSO zero | 2,400 compounds, 5.8% hits | shares compounds with MC4R ag barr | AID 602194, 2012;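 active means mean activation across replicates exceeds the hit threshold derived in the earlier primary screen, cut at about 18% in these data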
Each line names hits and unclear results; the compound was inactive in the other large screens (follow-up assays come after a bar, where shown); ! = a repeat was not active.

COc1ccc(CNCCC(c2ccc(OC(C)C)cc2)c2ccccc2OC)cc1 (centres undefined)	MC4R ag barr 12 | B2AR ag CP1 inactive | B2AR FAP counter inactive | MC4R barr conf 11 | MOR-DOR barr ag 25
CCn1c2ccccc2c2cc(CNCc3ccc(OC)cc3OC)ccc21	MC4R ag barr 41, Beta2AR agonist 51 | B2AR ag CP1 inactive | B2AR FAP counter inactive | MC4R barr conf 52 | MOR-DOR barr ag 21
CC(=O)NC(=S)Nc1ccc(S(=O)(=O)Nc2ncccn2)cc1	none
CCN(CCNCC(O)COc1ccccc1C(C)C)c1cccc(C)c1 (centres undefined)	MC4R ag barr 16, Beta2AR agonist 45 | B2AR ag CP1 inactive | B2AR FAP counter inactive | MC4R barr conf 12 | MOR-DOR barr ag inactive
CCCCCCCCCCOC(=O)Cn1c(COc2ccc(OC)cc2)[n+](C)c2ccccc21	MC4R ag barr 35 | B2AR ag CP1 inactive | B2AR FAP counter inactive | MC4R barr conf 19 | MOR-DOR barr ag 24!
Cc1ccc(S(=O)(=O)N/N=C\c2ccc3c(c2)OCO3)c(C)c1	none
O=C(Nc1ccccc1)c1cc(C2CCCN(C(=O)c3cccs3)C2)on1 (centres undefined)	none (no result: PfG6PD inh, Beta2AR agonist)
COc1ccc(-c2onc(C)c2-c2ccc(C(=O)OC(C)C)o2)c(O)c1	MC4R ag barr 12 | B2AR ag CP1 inactive | B2AR FAP counter inactive | MC4R barr conf inactive | MOR-DOR barr ag inactive
COC(=O)C(Cc1ccccc1)NC(=O)CCC(=O)NC(C)CCc1ccccc1 (centres undefined)	none
CCCCCCCCCCOC(=O)Cn1c(COc2cccc(C)c2)[n+](C)c2ccccc21	MC4R ag barr 19 | B2AR ag CP1 inactive | B2AR FAP counter inactive | MC4R barr conf 28 | MOR-DOR barr ag inactive
O=C(COc1ccc(S(=O)(=O)N2CCOCC2)cc1)Nc1ccccc1C(F)(F)F	none | B2AR ag CP1 inactive | B2AR FAP counter inactive
CC1CCCN(C(=O)C(C)Sc2nc(-c3ccccc3)cc(C(F)(F)F)n2)C1 (centres undefined)	none | B2AR ag CP1 inactive | B2AR FAP counter inactive
COc1ccc(Cn2c(SCc3cc(C)ccc3C)nc3cc(OC)c(OC)cc3c2=N)cc1	MC4R ag barr 21, Beta2AR agonist 43 | B2AR ag CP1 20 | B2AR FAP counter inactive | MC4R barr conf inactive | MOR-DOR barr ag 20
CC1(C)Cc2c(sc3nc4n(-c5ccccc5)cnn4c(=O)c23)CO1	none
S=C(Nc1ccccc1)Nc1nccs1	none | B2AR ag CP1 inactive | B2AR FAP counter inactive
COCCn1c(SCC(=O)N(C)c2ccccc2)nc2c([nH]c3ccccc32)c1=O	none
COc1ccccc1C(CCNCc1ccc(N(C)C)cc1)c1ccc(OC(C)C)cc1 (centres undefined)	MC4R ag barr 13, Beta2AR agonist 65 | B2AR ag CP1 inactive | B2AR FAP counter inactive | MC4R barr conf inactive | MOR-DOR barr ag 29
O=C(N/C(=C/c1cccnc1)C(=O)N1CCOCC1)c1ccccc1Br	none
